# Assay outcomes as filed in PubChem.
# HDAC3 inhib = HDAC3 deacetylase inhibitors, primary screen, biochemical, fluorescence, cell-free homogeneous; Histone deacetylase 3 (Homo sapiens), O15379; recombinant HDAC3, fluorogenic peptide/trypsin coupled; inhibition, % at 8.3 µM; 0.15% of 320,000 active; AID 2718, 2010; in the data active means inhibition above about 26%, passing the limit was not always enough
# ALR H2O2 inh = inhibitors of human ALR sulfhydryl oxidase, primary screen, biochemical, H2O2 detection, HRP-luminol luminescence, single point; inhibition, % (test concentration not listed); 3.8% of 290,000 active; purified ALR, DTT oxidation; AID 485317, 2010; FAD-linked sulfhydryl oxidase ALR (Homo sapiens), P55789;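 active means mean replicate inhibition above about 79%, with every replicate also reaching it, limit read from the data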
# Target sequence (P55789 whole entry, looked up): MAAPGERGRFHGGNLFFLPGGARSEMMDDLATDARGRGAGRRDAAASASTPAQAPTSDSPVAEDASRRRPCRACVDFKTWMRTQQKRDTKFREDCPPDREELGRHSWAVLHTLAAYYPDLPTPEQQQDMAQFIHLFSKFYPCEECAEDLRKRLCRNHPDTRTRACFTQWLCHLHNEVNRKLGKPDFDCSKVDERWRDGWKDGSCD
# FAS TE block = FAS thioesterase domain inhibitors, primary screen, biochemical, fluorescence intensity, uHTS; AID 602261, 2012; 0.67% of 360,000 active; inhibition, % at 15 µM; recombinant FAS-TE, OMFH fluorogenic substrate, fluorescence endpoint; Fatty acid synthase (Homo sapiens), P49327;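 active means compounds whose normalised, plate-corrected inhibition of enzyme fluorescence in the single-dose primary screen is 50% or more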;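 further: 0% = DMSO with enzyme and 100% = substrate without enzyme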
# PfM18AAP inh = PfM18AAP inhibitors, malaria aminopeptidase, primary screen, biochemical, QFRET, recombinant enzyme. H-Glu-NHMec fluorogenic cleavage. inhibition, % at 7.35 µM. 1.2% of 290,000 active. AID 1822, 2009;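 active means inhibition above the campaign mean inhibition over all tested compounds plus 3 SD, cut at about 28% in these data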;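 further: 0% = plate median of test compound wells and 100% = 2 mM ZnCl2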
# UCH37 inh = inhibitors of human UCH37 deubiquitinase, primary screen, biochemical, Ub-AMC cleavage, fluorescence; Ubiquitin carboxyl-terminal hydrolase isozyme L5 (Homo sapiens), Q9Y5K5; purified proteasome/UCH37; inhibition, % (test concentration not listed); 0.33% of 330,000 active; AID 588478, 2011;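 active means mean inhibition over replicate wells above about 20%, limit read from the data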;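 further: 0% = compound-free wells with enzyme and 100% = wells lacking proteasome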
#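 Reagent: Ub-AMC substrate; assay system: Proteasome-associated human UCH37 deubiquitinase; controls: no-proteasome and no-compound wells; read-out: % inhibition of Ub-AMC cleavage fluorescence; timing: 30 min preincubation with enzyme, 25 min cleavage at room temperature; signal: AMC fluorescence from Ub-AMC cleavage, excitation 355 nm, emission 460 nm; buffer or medium: Tris-HCl pH 7.4 plus ovalbumin, ATP-MgCl2, DTT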
# Rtt109 Vps75 = inhibitors of C. albicans Rtt109/Vps75 HAT, primary screen, biochemical, ThioGlo CoA-SH fluorescence, plate reader | Histone acetyltransferase RTT109 (Candida albicans (strain SC5314 / ATCC MYA-2876)), … | purified Rtt109/Vps75, 4 h | inhibition, % at 34.9 µM | 0.16% of 330,000 active | AID 540336, 2011;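 active means inhibition of at least 50% in every replicate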
# Starred values were filed as active, the others as inactive; · = not tested or not shown. The list is not random: actives were taken first. Their share in the collection is about 4.6%.
SMILES,HDAC3 inhib,ALR H2O2 inh,FAS TE block,PfM18AAP inh,UCH37 inh,Rtt109 Vps75
COc1ccc(Nc2cc(C)nc(NCc3ccccc3)n2)cc1,·,75*,-2,-11,·,7
COC(=O)c1ccc(C2C(C(=O)c3ccc(C)o3)=C(O)C(=O)N2c2cc(C)on2)cc1 (stereo unspecified),6,91*,12,5,4,25
Cc1noc(C)c1CSCC(=O)NC1=NCCS1,-1,97*,-23,-7,1,10
CCc1ccc(-c2csc3[n+]2CCN3C(C)=O)cc1,1,99*,-152,19,1,5
N#CC1=C(SCc2ccccc2)NC(=O)CC1c1ccco1 (stereo unspecified),7,100*,-6,19,3,9
Cc1nccn1CC(=O)NN=Cc1cc(Br)cs1,·,·,·,·,3,·
CCOc1ccc(N(CC(=O)NN=Cc2ccc(OC(C)C)cc2)S(C)(=O)=O)cc1,·,·,·,·,0,·
O=C(CSc1nc2[nH]ncc2c(=O)n1-c1ccccc1)N1CCCCCC1,3,-7,·,34*,4,·
COc1ccc(C2NC(=O)NC(C)=C2[N+](=O)[O-])cc1OC (stereo unspecified),3,10,-1,-1,10,1
CN1CCN(NC(=O)Nc2ccc([N+](=O)[O-])cc2)CC1,5,9,-5,2,6,-1
O=C(NNc1nc(-c2ccccc2)cs1)c1ccccc1,-1,47,-2,10,·,4
CC(=O)C1=C(O)C(=O)N(c2ccc(Br)cc2)C1c1ccc(Cl)cc1 (stereo unspecified),9,56,-1,1,-1,9
CC1Oc2ccccc2C=C1C=NNC(=O)c1ccccc1 (stereo unspecified),·,·,·,·,-14,·
Cc1oc(-c2ccc(F)cc2)cc1-c1nn2c(-c3ccoc3C)nnc2s1,6,97*,8,·,6,-1
CCOC(=O)c1cc2sc(C)cc2n1CC(=O)N1CCN(C(=O)c2ccco2)CC1,3,99*,-8,10,1,-8
C/C(C=NNC(=O)c1ccccn1)=C/c1ccccc1,·,·,·,·,10,·
C/C=C/C(=O)OCC(=O)Nc1ccc(SC(F)F)cc1,4,99*,1,-8,5,7
COc1cccc(NC(=O)CN2CCSc3ccccc32)c1,2,100*,9,6,-1,1
CN(N=Cc1ccc(C(C)(C)C)cc1)C1=NCCN1,·,·,·,·,0,·
Cc1c(C=NNC(=O)C2(C)CC2(Cl)Cl)cnn1C (stereo unspecified),·,·,·,·,2,·
CC(=O)Nc1ccc(S(=O)(=O)N(CCc2ccccc2)CC(=O)NN=Cc2ccc(C(=O)O)cc2)cc1,·,·,·,·,5,·
Cc1ccc(C(=O)NCCc2nnc3ccc(SCC(=O)Nc4ccc(C)cc4C)nn23)cc1,-7,-6,1,1,5,19
CSC1=NSC2=NC(=O)/C(=C/c3coc4ccccc4c3=O)C(=N)N12,-1,98*,-74,5,-16,14
COc1cc(C=NNC(=O)CCC(=O)Nc2ccc(C)cc2)ccc1O,·,·,·,·,1,·
NC(=O)c1c(NC(=O)CSc2nnc(Cc3ccccc3)n2Cc2ccco2)sc2c1CCC2,2,87*,12,-1,4,2
SMILES,HDAC3 inhib,ALR H2O2 inh,FAS TE block,PfM18AAP inh,UCH37 inh,Rtt109 Vps75
COc1ccc(CNC(=S)Nc2ccc(Br)cc2)cc1,-10,1,13,6,3,0
O=C(O)CCC(=NNc1ccc(S(=O)(=O)N2CCOCC2)cc1[N+](=O)[O-])c1cccs1,·,·,·,·,20*,·
O=C(NC1CCCC1)c1ccc(COCC(F)(F)F)o1,-1,-8,-12,-2,1,3
CC(=O)SC1CC(=O)N(c2ccc(C(C)(C)C)cc2)C1=O (stereo unspecified),-9,98*,-4,-8,8,-1
COC(=O)c1c(NC(=O)c2ccoc2C)sc2c1CCC2,-3,·,0,-3,-139,-10
O=C(COc1ccccc1)Nc1nnc(-c2ccccc2)o1,6,93*,-6,1,3,-13
